pIC50: −log10 of the molar value.
Key:
[1] = Reversal of P-gp-mediated multidrug resistance in human K562/A02 cells assessed as reduction of adriamycin IC50 at 5 uM after 48 hrs by MTT assay; type: cell-based; settings: K562/A02, 48 h
Outline: (§1)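 MTT on K562/A02 cells exposed to a series of adriamycin concentrations, with or without modulator at 5 µM; 0.1% DMSO as solvent control. Reversal fold = adriamycin IC50 without modulator / IC50 with modulator.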

[2] = Resistance factor, ratio of adriamycin IC50 for human K562/A02 cells over-expressing Pgp to adriamycin IC50 for human K562/A02 cells over-expressing Pgp in presence of 5 uM compound; type: functional; outline: as §1
[3] = Cytotoxicity against human K562/A02 cells at 5 uM after 48 hrs by MTT assay; type: cell-based; settings: k562/a02, 48 h
Outline: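 Adriamycin-selected K562/A02 cells given test compound alone at 5 µM for 48 h; cytotoxicity scored by MTT as intrinsic growth inhibition.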

[4] = Cytotoxicity against human K562/A02 cells after 48 hrs by MTT assay; type: functional, cell-based; settings: K562/A02, 48 h
[5] = Cytotoxicity against human GES-1 cells after 48 hrs by MTT assay; type: cell-based; settings: GES1, 48 h
[6] = Reversal of P-gp-mediated multidrug resistance in human K562/A02 cells assessed as reduction of adriamycin IC50 at 2.5 uM after 48 hrs by MTT assay; type: cell-based; settings: K562/A02, 48 h
Outline: (§2)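 K562/A02 (P-gp-overexpressing) cells given graded adriamycin plus modulator at 2.5, 1.25, 0.625, 0.31, 0.156, 0.078 or 0.04 µM; verapamil 2.5 µM as positive control; adriamycin IC50 by MTT. Reversal fold = IC50 without modulator / IC50 with modulator. Two to three experiments, mean ± SEM.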

[7] = Reversal of P-gp-mediated multidrug resistance in human K562/A02 cells assessed as reduction of adriamycin IC50 at 1.25 uM after 48 hrs by MTT assay; type: cell-based; settings: K562/A02, 48 h; outline: as §2
[8] = Reversal of P-gp-mediated multidrug resistance in human K562/A02 cells assessed as reduction of adriamycin IC50 at 0.625 uM after 48 hrs by MTT assay; type: cell-based; settings: K562/A02, 48 h; outline: as §2
[9] = Reversal of P-gp-mediated multidrug resistance in human K562/A02 cells assessed as reduction of adriamycin IC50 at 0.31 uM after 48 hrs by MTT assay; type: cell-based; settings: K562/A02, 48 h; outline: as §2
[10] = Reversal of P-gp-mediated multidrug resistance in human K562/A02 cells assessed as reduction of adriamycin IC50 at 0.156 uM after 48 hrs by MTT assay; type: cell-based; settings: K562/A02, 48 h; outline: as §2
[11] = Reversal of P-gp-mediated multidrug resistance in human K562/A02 cells assessed as reduction of adriamycin IC50 at 0.078 uM after 48 hrs by MTT assay; type: cell-based; settings: K562/A02, 48 h; outline: as §2
[12] = Reversal of P-gp-mediated multidrug resistance in human K562/A02 cells assessed as reduction of adriamycin IC50 at 0.04 uM after 48 hrs by MTT assay; type: cell-based; settings: K562/A02, 48 h; outline: as §2
[13] = Resistance factor, ratio of adriamycin IC50 for human K562/A02 cells over-expressing Pgp to adriamycin IC50 for human K562/A02 cells over-expressing Pgp in presence of 2.5 uM compound; type: functional; outline: as §2
[14] = Resistance factor, ratio of adriamycin IC50 for human K562/A02 cells over-expressing Pgp to adriamycin IC50 for human K562/A02 cells over-expressing Pgp in presence of 1.25 uM compound; type: functional; outline: as §2
[15] = Resistance factor, ratio of adriamycin IC50 for human K562/A02 cells over-expressing Pgp to adriamycin IC50 for human K562/A02 cells over-expressing Pgp in presence of 0.625 uM compound; type: functional; outline: as §2
[16] = Resistance factor, ratio of adriamycin IC50 for human K562/A02 cells over-expressing Pgp to adriamycin IC50 for human K562/A02 cells over-expressing Pgp in presence of 0.31 uM compound; type: functional; outline: as §2
[17] = Resistance factor, ratio of adriamycin IC50 for human K562/A02 cells over-expressing Pgp to adriamycin IC50 for human K562/A02 cells over-expressing Pgp in presence of 0.156 uM compound; type: functional; outline: as §2
[18] = Resistance factor, ratio of adriamycin IC50 for human K562/A02 cells over-expressing Pgp to adriamycin IC50 for human K562/A02 cells over-expressing Pgp in presence of 0.078 uM compound; type: functional; outline: as §2
[19] = Resistance factor, ratio of adriamycin IC50 for human K562/A02 cells over-expressing Pgp to adriamycin IC50 for human K562/A02 cells over-expressing Pgp in presence of 0.04 uM compound; type: functional; outline: as §2
K562/A02 [20] = assay: Reversal of P-gp-mediated multidrug resistance in human K562/A02 cells assessed as reduction of adriamycin IC50 after 48 hrs by MTT assay; type: cell-based
[21] = Reversal of P-gp-mediated multidrug resistance in human K562/A02 cells assessed as reduction of adriamycin IC50 at 5 uM incubated for 24 hrs prior to adriamycin treatment measured after 48 hrs by MTT assay; type: cell-based
Outline: (§3)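 K562/A02 cells incubated 24 h with 5 µM modulator, verapamil or vehicle, then washed with growth medium. […] Reversal fold = IC50 without modulator / IC50 with modulator. Two to three experiments, mean ± SEM.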

[22] = Reversal of P-gp-mediated multidrug resistance in human K562/A02 cells assessed as reduction of adriamycin IC50 at 5 uM incubated for 24 hrs followed by adriamycin treatment post compound washout measured after 48 hrs by MTT assay; type: cell-based; outline: as §3
[23] = Reversal of P-gp-mediated multidrug resistance in human K562/A02 cells assessed as reduction of adriamycin IC50 at 5 uM incubated for 24 hrs followed by adriamycin treatment 6 hrs post compound washout measured after 48 hrs by MTT assay; type: cell-based; outline: as §3
[24] = Reversal of P-gp-mediated multidrug resistance in human K562/A02 cells assessed as reduction of adriamycin IC50 at 5 uM incubated for 24 hrs followed by adriamycin treatment 12 hrs post compound washout measured after 48 hrs by MTT assay; type: cell-based; outline: as §3
[25] = Resistance factor, ratio of adriamycin IC50 for human K562/A02 cells over-expressing Pgp to adriamycin IC50 for human K562/A02 cells over-expressing Pgp in presence of 5 uM compound incubated for 24 hrs prior to adriamycin treatment; type: functional; outline: as §3
[26] = Resistance factor, ratio of adriamycin IC50 for human K562/A02 cells over-expressing Pgp to adriamycin IC50 for human K562/A02 cells over-expressing Pgp in presence of 5 uM compound incubated for 24 hrs followed by adriamycin treatment post compound washout; type: functional; outline: as §3
[27] = Resistance factor, ratio of adriamycin IC50 for human K562/A02 cells over-expressing Pgp to adriamycin IC50 for human K562/A02 cells over-expressing Pgp in presence of 5 uM compound incubated for 24 hrs followed by adriamycin treatment 6 hrs post compound washout; type: functional; outline: as §3
[28] = Resistance factor, ratio of adriamycin IC50 for human K562/A02 cells over-expressing Pgp to adriamycin IC50 for human K562/A02 cells over-expressing Pgp in presence of 5 uM compound incubated for 24 hrs followed by adriamycin treatment 12 hrs post compound washout; type: functional; outline: as §3
K562/A02 [29] = assay: Inhibition of P-gp mediated efflux in human K562/A02 cells assessed as intracellular rhodamine-123 accumulation at 0.5 uM incubated for 60 mins prior to substrate addition measured after 90 mins by flow cytometry relative to control; type: cell-based
Outline: (§4)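 K562 and K562/A02 cells pretreated 60 min with 0.5, 2.5 or 5 µM test compound or verapamil, then 5 µM rhodamine-123 added for 90 min. Cells washed twice with PBS and resuspended in medium; mean fluorescence read by flow cytometry. Fold change taken against 0.1% DMSO control in each cell group. Three independent experiments, mean ± SD.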

K562/A02 [30] = assay: Inhibition of P-gp mediated efflux in human K562/A02 cells assessed as intracellular rhodamine-123 accumulation at 2.5 uM incubated for 60 mins prior to substrate addition measured after 90 mins by flow cytometry relative to control; type: cell-based; outline: as §4
K562/A02 [31] = assay: Inhibition of P-gp mediated efflux in human K562/A02 cells assessed as intracellular rhodamine-123 accumulation at 5 uM incubated for 60 mins prior to substrate addition measured after 90 mins by flow cytometry relative to control; type: cell-based; outline: as §4
K562/A02 [32] = assay: Inhibition of P-gp mediated efflux in human K562/A02 cells assessed as intracellular rhodamine-123 accumulation incubated for 60 mins prior to substrate addition measured after 90 mins by flow cytometry relative to control; type: cell-based; outline: as §4
K562/A02 [33] = assay: Inhibition of P-gp mediated efflux in human K562/A02 cells assessed as intracellular rhodamine-123 accumulation at 5 uM incubated for 60 mins prior to substrate addition measured after 90 mins by flow cytometry relative to DMSO control

Compound: COc1cc2c(cc1OC)CN(CCn1cc(COc3ccccc3NC(=O)c3cccnc3)nn1)CC2
- pIC50 [1]: 4.72
- Ratio IC50 [2]: 2.9
- Activity [3]: < 10%

Compound: COc1cc2c(cc1OC)CN(CCn1cc(COc3ccccc3NC(=O)c3ccc(Cl)cc3)nn1)CC2
- pIC50 [1]: 5.28
- Ratio IC50 [2]: 10.4
- Activity [3]: < 10%

Compound: COc1cc2c(cc1OC)CN(CCn1cc(COc3ccccc3NC(=O)c3cnc4ccccc4c3)nn1)CC2
- pIC50 [1]: 5.05
- Ratio IC50 [2]: 6.1
- Activity [3]: < 10%

Compound: COc1cc2c(cc1OC)CN(CCn1cc(COc3ccccc3NC(=O)c3ccc(C(C)(C)C)cc3)nn1)CC2
- pIC50 [1]: 5.78
- Ratio IC50 [2]: 32.5
- Activity [3]: < 10%
- pIC50 [4]: < 4.10
- pIC50 [5]: < 4.10
- pIC50 [6]: 5.53
- pIC50 [7]: 5.50
- pIC50 [8]: 5.28
- pIC50 [9]: 5.19
- pIC50 [10]: 4.43
- pIC50 [11]: 4.36
- pIC50 [12]: 4.48
- Ratio IC50 [13]: 18.5
- Ratio IC50 [14]: 17.4
- Ratio IC50 [15]: 10.5
- Ratio IC50 [16]: 8.6
- Ratio IC50 [17]: 1.5
- Ratio IC50 [18]: 1.3
- Ratio IC50 [19]: 1.6
- Activity (K562/A02 [20]): Dose-dependent effect
- pIC50 [21]: 5.67
- pIC50 [22]: 4.96
- pIC50 [23]: 4.45
- pIC50 [24]: 4.26
- Ratio IC50 [25]: 37.4
- Ratio IC50 [26]: 7.7
- Ratio IC50 [27]: 2.4
- Ratio IC50 [28]: 1.5
- fold change (FC) (K562/A02 [29]): 1.55
- fold change (FC) (K562/A02 [30]): 2.4
- fold change (FC) (K562/A02 [31]): 4.04
- inhibition (K562/A02 [32]): Dose-dependent effect
- Ratio (K562/A02 [33]): 2.4

Compound: COc1cc2c(cc1OC)CN(CCn1cc(COc3ccccc3NC(=O)c3ccc(N(C)C)cc3)nn1)CC2
- pIC50 [1]: 5.03
- Ratio IC50 [2]: 5.8
- Activity [3]: < 10%

Compound: COc1cc2c(cc1OC)CN(CCn1cc(COc3ccccc3NC(=O)c3ccccc3[N+](=O)[O-])nn1)CC2
- pIC50 [1]: 4.81
- Ratio IC50 [2]: 3.5
- Activity [3]: < 10%

Compound: COc1cc2c(cc1OC)CN(CCn1cc(COc3ccccc3NC(=O)c3ccccc3)nn1)CC2
- pIC50 [1]: 4.97
- Ratio IC50 [2]: 5
- Activity [3]: < 10%

Compound: COc1ccc(C(=O)Nc2ccccc2OCc2cn(CCN3CCc4cc(OC)c(OC)cc4C3)nn2)cc1OC
- pIC50 [1]: 5.19
- Ratio IC50 [2]: 8.4
- Activity [3]: < 10%

Compound: COc1cc2c(cc1OC)CN(CCn1cc(COc3ccccc3NC(=O)c3ccccc3OC)nn1)CC2
- pIC50 [1]: 5.17
- Ratio IC50 [2]: 8.1
- Activity [3]: < 10%

Compound: COc1cc(OC)cc(C(=O)Nc2ccccc2OCc2cn(CCN3CCc4cc(OC)c(OC)cc4C3)nn2)c1
- pIC50 [1]: 4.86
- Ratio IC50 [2]: 3.9
- Activity [3]: < 10%
